Source: ChEMBL document CHEMBL4368925, “Design, synthesis, and screening of novel ursolic acid derivatives as potential anti-cancer agents that target the HIF-1α pathway” (Bioorg Med Chem Lett, 2019)

Tested on: Hep 3B2
Experiment: Cytotoxicity against human Hep3B cells assessed as reduction in cell viability after 24 hrs in normoxic condition by MTT assay
Assay type: cell-based
Method in brief: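 Hep3B viability by MTT assay after 24 h compound treatment under normoxia; table values are means, n=3.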

Row | SMILES | IC50
1 | C[C@H]1[C@H](C)CC[C@]2(C(=O)O)CC[C@]3(C)C(=CC[C@@H]4[C@@]5(C)CC(=C\c6ccccc6F)/C(=N\NC(=N)N)C(C)(C)[C@@H]5CC[C@]43C)[C@H]12 | > 100 µM
2 | C[C@H]1[C@H](C)CC[C@]2(C(=O)OCc3c(Cl)cccc3Cl)CC[C@]3(C)C(=CC[C@@H]4[C@@]5(C)CC/C(=N\NC(=N)N)C(C)(C)[C@@H]5CC[C@]43C)[C@H]12 | 22.3 µM
3 | COC(=O)[C@]12CC[C@@H](C)[C@H](C)[C@H]1C1=CC[C@@H]3[C@@]4(C)CC/C(=N\NC(=N)N)C(C)(C)[C@@H]4CC[C@@]3(C)[C@]1(C)CC2 | > 100 µM
4 | C[C@H]1[C@H](C)CC[C@]2(C(=O)O)CC[C@]3(C)C(=CC[C@@H]4[C@@]5(C)CC(=C\c6cccc7ccccc67)/C(=N\NC(=N)N)C(C)(C)[C@@H]5CC[C@]43C)[C@H]12 | > 100 µM
5 | C[C@H]1[C@H](C)CC[C@]2(C(=O)O)CC[C@]3(C)C(=CC[C@@H]4[C@@]5(C)CC(=C\c6ccc(F)cc6)/C(=N\NC(=N)N)C(C)(C)[C@@H]5CC[C@]43C)[C@H]12 | > 100 µM
6 | C[C@H]1[C@H](C)CC[C@]2(C(=O)O)CC[C@]3(C)C(=CC[C@@H]4[C@@]5(C)CC(=C\c6ccco6)/C(=N\NC(=N)N)C(C)(C)[C@@H]5CC[C@]43C)[C@H]12 | > 100 µM
7 | C[C@H]1[C@H](C)CC[C@]2(C(=O)O)CC[C@]3(C)C(=CC[C@@H]4[C@@]5(C)CC/C(=N\NC(N)=O)C(C)(C)[C@@H]5CC[C@]43C)[C@H]12 | 69.8 µM
8 | C[C@H]1[C@H](C)CC[C@]2(C(=O)O)CC[C@]3(C)C(=CC[C@@H]4[C@@]5(C)CC(=C\c6cccc(Br)c6)/C(=N\NC(=N)N)C(C)(C)[C@@H]5CC[C@]43C)[C@H]12 | > 100 µM
9 | C[C@H]1[C@H](C)CC[C@]2(C(=O)OCc3cccc(Cl)c3)CC[C@]3(C)C(=CC[C@@H]4[C@@]5(C)CC/C(=N\NC(=N)N)C(C)(C)[C@@H]5CC[C@]43C)[C@H]12 | 34.1 µM
10 | C[C@H]1[C@H](C)CC[C@]2(C(=O)O)CC[C@]3(C)C(=CC[C@@H]4[C@@]5(C)CC(=C\c6ccccc6Br)/C(=N\NC(=N)N)C(C)(C)[C@@H]5CC[C@]43C)[C@H]12 | > 100 µM
11 | Cc1ccc(/C=C2\C[C@]3(C)[C@H]4CC=C5[C@@H]6[C@@H](C)[C@H](C)CC[C@]6(C(=O)O)CC[C@@]5(C)[C@]4(C)CC[C@H]3C(C)(C)\C2=N\NC(=N)N)cc1 | > 100 µM
12 | C[C@H]1[C@H](C)CC[C@]2(C(=O)O)CC[C@]3(C)C(=CC[C@@H]4[C@@]5(C)CC/C(=N\NC(N)=S)C(C)(C)[C@@H]5CC[C@]43C)[C@H]12 | > 100 µM
13 | C[C@H]1[C@H](C)CC[C@]2(C(=O)O)CC[C@]3(C)C(=CC[C@@H]4[C@@]5(C)CC/C(=N\NC(=N)N)C(C)(C)[C@@H]5CC[C@]43C)[C@H]12 | > 100 µM
14 | Cc1ccc(COC(=O)[C@]23CC[C@@H](C)[C@H](C)[C@H]2C2=CC[C@@H]4[C@@]5(C)CC/C(=N\NC(=N)N)C(C)(C)[C@@H]5CC[C@@]4(C)[C@]2(C)CC3)cc1 | 18 µM
15 | C[C@H]1[C@H](C)CC[C@]2(C(=O)O)CC[C@]3(C)C(=CC[C@@H]4[C@@]5(C)CC(=C\c6ccc([N+](=O)[O-])cc6)/C(=N\NC(=N)N)C(C)(C)[C@@H]5CC[C@]43C)[C@H]12 | > 100 µM
16 | C[C@H]1[C@H](C)CC[C@]2(C(=O)O)CC[C@]3(C)C(=CC[C@@H]4[C@@]5(C)CC(=C\c6ccccc6)/C(=N\NC(=N)N)C(C)(C)[C@@H]5CC[C@]43C)[C@H]12 | > 100 µM
17 | C[C@H]1[C@H](C)CC[C@]2(C(=O)OCc3ccc(F)cc3)CC[C@]3(C)C(=CC[C@@H]4[C@@]5(C)CC/C(=N\NC(=N)N)C(C)(C)[C@@H]5CC[C@]43C)[C@H]12 | 12.9 µM
18 | C[C@H]1[C@H](C)CC[C@]2(C(=O)O)CC[C@]3(C)C(=CC[C@@H]4[C@@]5(C)CC(=C\c6cccc(Cl)c6)/C(=N\NC(=N)N)C(C)(C)[C@@H]5CC[C@]43C)[C@H]12 | > 100 µM
19 | C[C@H]1[C@H](C)CC[C@]2(C(=O)OCc3ccc(Cl)cc3Cl)CC[C@]3(C)C(=CC[C@@H]4[C@@]5(C)CC/C(=N\NC(=N)N)C(C)(C)[C@@H]5CC[C@]43C)[C@H]12 | > 100 µM
20 | C[C@H]1[C@H](C)CC[C@]2(C(=O)O)CC[C@]3(C)C(=CC[C@@H]4[C@@]5(C)CC(=C\c6cccc(F)c6)/C(=N\NC(=N)N)C(C)(C)[C@@H]5CC[C@]43C)[C@H]12 | 10.5 µM
21 | C[C@H]1[C@H](C)CC[C@]2(C(=O)O)CC[C@]3(C)C(=CC[C@@H]4[C@@]5(C)CC(=C\c6cccs6)/C(=N\NC(=N)N)C(C)(C)[C@@H]5CC[C@]43C)[C@H]12 | > 100 µM
22 | CCCCCOC(=O)[C@]12CC[C@@H](C)[C@H](C)[C@H]1C1=CC[C@@H]3[C@@]4(C)CC/C(=N\NC(=N)N)C(C)(C)[C@@H]4CC[C@@]3(C)[C@]1(C)CC2 | 22 µM
23 | CCOC(=O)[C@]12CC[C@@H](C)[C@H](C)[C@H]1C1=CC[C@@H]3[C@@]4(C)CC/C(=N\NC(=N)N)C(C)(C)[C@@H]4CC[C@@]3(C)[C@]1(C)CC2 | 6 µM
24 | C[C@H]1[C@H](C)CC[C@]2(C(=O)OCc3ccc(Cl)cc3)CC[C@]3(C)C(=CC[C@@H]4[C@@]5(C)CC/C(=N\NC(=N)N)C(C)(C)[C@@H]5CC[C@]43C)[C@H]12 | 32.1 µM
25 | C[C@H]1[C@H](C)CC[C@]2(C(=O)O)CC[C@]3(C)C(=CC[C@@H]4[C@@]5(C)CC[C@H](O)C(C)(C)[C@@H]5CC[C@]43C)[C@H]12 [URSOLIC ACID] | 23.8 µM
26 | C[C@H]1[C@H](C)CC[C@]2(C(=O)O)CC[C@]3(C)C(=CC[C@@H]4[C@@]5(C)CC(=C\c6ccccc6Cl)/C(=N\NC(=N)N)C(C)(C)[C@@H]5CC[C@]43C)[C@H]12 | > 100 µM
27 | C[C@H]1[C@H](C)CC[C@]2(C(=O)O)CC[C@]3(C)C(=CC[C@@H]4[C@@]5(C)CC(=C\c6ccc(Cl)cc6Cl)/C(=N\NC(=N)N)C(C)(C)[C@@H]5CC[C@]43C)[C@H]12 | > 100 µM
28 | C[C@H]1[C@H](C)CC[C@]2(C(=O)O)CC[C@]3(C)C(=CC[C@@H]4[C@@]5(C)CC(=C\c6c(Cl)cccc6Cl)/C(=N\NC(=N)N)C(C)(C)[C@@H]5CC[C@]43C)[C@H]12 | > 100 µM
